According to the M2OR odorant receptor database:

Experiments:
Settings in all cases: stereoisomer not certain
OR13C2 (Homo sapiens) = molecular target: T1, OR13C2 (Homo sapiens) (UniProt Q8NGS9)
T1 sequence (whole entry): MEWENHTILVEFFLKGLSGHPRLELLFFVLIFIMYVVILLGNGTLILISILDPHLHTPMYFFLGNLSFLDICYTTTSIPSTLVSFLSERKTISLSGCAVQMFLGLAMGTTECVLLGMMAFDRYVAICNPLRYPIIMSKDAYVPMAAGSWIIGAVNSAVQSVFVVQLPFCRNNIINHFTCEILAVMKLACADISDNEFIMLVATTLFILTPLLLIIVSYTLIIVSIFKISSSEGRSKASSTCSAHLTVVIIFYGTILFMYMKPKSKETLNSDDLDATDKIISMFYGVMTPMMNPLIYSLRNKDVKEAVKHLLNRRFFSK
In short: (§1)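 Each receptor–molecule pair is labelled responsive or non-responsive (inactive) according to whether the original authors judged the measured signal statistically different from baseline. The data were taken from the main text and supplementary material of published papers and checked for typos and inconsistencies. Assay methods differed by source, with transient luciferase assays in mammalian cell lines being common.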

OR13C3 (Homo sapiens) = molecular target: T2, OR13C3 (Homo sapiens) (UniProt Q8NGS6)
T2 sequence (whole entry): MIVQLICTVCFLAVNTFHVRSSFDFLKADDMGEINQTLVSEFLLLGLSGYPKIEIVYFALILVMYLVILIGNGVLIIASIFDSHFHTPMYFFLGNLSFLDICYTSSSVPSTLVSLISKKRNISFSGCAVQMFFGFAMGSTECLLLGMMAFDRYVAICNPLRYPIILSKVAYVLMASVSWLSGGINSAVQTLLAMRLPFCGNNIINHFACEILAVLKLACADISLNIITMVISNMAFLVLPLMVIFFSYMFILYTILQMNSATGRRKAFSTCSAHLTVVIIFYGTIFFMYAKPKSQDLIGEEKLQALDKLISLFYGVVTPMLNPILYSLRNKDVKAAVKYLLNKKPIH
In short: as §1

OR13C4 (Homo sapiens) = molecular target: T3, OR13C4 (Homo sapiens) (UniProt Q8NGS5)
T3 sequence (whole entry): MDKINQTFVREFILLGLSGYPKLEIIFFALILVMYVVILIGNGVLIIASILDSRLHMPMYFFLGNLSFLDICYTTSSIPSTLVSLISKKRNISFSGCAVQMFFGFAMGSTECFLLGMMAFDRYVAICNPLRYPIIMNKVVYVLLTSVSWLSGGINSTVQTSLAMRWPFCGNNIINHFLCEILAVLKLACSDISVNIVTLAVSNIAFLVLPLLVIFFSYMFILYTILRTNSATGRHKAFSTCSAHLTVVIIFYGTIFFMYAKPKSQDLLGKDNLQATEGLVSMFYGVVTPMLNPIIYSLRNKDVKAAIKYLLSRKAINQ
In short: as §1

OR13C5 (Homo sapiens) = molecular target: T4, OR13C5 (Homo sapiens) (UniProt Q8NGS8)
T4 sequence (whole entry): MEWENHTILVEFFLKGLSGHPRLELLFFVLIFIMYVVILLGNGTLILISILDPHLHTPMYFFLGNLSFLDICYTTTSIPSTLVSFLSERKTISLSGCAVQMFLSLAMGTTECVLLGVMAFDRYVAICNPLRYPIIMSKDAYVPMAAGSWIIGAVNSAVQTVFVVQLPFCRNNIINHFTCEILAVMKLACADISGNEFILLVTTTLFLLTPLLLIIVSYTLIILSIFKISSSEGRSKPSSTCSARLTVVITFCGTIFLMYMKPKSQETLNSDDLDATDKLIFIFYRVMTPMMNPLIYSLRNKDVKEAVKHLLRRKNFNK
In short: as §1

OR13C7 (Homo sapiens) = OR13C7 (Homo sapiens) (UniProt P0DN81)
In short: as §1

OR13C8 (Homo sapiens) = molecular target: T5, OR13C8 (Homo sapiens) (UniProt Q8NGS7)
T5 sequence (whole entry): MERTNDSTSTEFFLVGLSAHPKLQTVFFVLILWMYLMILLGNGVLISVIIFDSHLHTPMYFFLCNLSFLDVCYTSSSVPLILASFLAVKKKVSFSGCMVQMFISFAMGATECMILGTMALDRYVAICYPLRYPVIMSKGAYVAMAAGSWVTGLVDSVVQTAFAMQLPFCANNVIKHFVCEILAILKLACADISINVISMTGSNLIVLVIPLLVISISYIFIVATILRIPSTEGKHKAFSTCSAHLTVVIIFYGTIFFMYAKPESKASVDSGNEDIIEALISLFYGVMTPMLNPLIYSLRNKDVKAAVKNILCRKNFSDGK
In short: as §1

OR13C9 (Homo sapiens) = molecular target: T6, OR13C9 (Homo sapiens) (UniProt Q8NGT0)
T6 sequence (whole entry): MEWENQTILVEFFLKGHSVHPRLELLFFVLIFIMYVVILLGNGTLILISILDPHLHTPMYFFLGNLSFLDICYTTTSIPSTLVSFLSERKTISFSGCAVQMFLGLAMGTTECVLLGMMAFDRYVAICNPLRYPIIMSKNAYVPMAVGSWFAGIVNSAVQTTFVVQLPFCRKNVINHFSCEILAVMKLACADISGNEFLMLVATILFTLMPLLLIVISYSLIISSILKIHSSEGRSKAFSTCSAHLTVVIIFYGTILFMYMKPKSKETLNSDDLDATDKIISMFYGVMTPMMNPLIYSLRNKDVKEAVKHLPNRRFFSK
In short: as §1

OR13D1 (Homo sapiens) = molecular target: T7, OR13D1 (Homo sapiens) (UniProt Q8NGV5)
T7 sequence (whole entry): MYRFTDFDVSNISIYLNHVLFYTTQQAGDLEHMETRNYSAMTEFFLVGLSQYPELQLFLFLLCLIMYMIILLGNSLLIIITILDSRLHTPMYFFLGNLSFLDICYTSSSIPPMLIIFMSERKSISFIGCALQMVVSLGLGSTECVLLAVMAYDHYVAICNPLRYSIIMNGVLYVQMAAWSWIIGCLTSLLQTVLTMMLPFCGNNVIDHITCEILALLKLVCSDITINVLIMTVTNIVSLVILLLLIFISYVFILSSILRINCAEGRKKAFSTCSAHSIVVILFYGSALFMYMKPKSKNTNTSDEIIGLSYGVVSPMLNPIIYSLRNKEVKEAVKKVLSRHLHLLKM
In short: as §1

OR13F1 (Homo sapiens) = molecular target: T8, OR13F1 (Homo sapiens) (UniProt Q8NGS4)
T8 sequence (whole entry): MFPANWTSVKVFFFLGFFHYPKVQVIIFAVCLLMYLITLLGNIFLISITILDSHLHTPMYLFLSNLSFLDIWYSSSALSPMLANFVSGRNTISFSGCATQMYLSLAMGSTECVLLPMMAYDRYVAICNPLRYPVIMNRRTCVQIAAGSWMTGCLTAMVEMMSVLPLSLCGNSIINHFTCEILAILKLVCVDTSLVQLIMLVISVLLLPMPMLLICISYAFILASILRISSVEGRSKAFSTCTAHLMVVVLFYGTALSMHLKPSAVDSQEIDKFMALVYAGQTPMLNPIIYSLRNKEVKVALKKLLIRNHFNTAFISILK
In short: as §1

Measured: odorant receptor agonist call;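 also: active if original authors judged signal statistically different from baseline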

Chain of OR13C7 (Homo sapiens) (P0DN81 whole entry): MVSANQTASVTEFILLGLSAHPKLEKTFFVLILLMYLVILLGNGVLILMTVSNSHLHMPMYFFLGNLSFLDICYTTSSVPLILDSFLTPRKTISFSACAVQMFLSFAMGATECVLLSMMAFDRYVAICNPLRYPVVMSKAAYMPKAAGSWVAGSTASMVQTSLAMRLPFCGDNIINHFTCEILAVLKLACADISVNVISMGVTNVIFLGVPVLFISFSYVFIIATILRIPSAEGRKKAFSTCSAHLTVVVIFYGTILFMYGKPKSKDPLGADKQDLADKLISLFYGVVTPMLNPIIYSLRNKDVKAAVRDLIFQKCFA

CC1CCCCCCCCCCCCC(=O)C1 (centres undefined)
inactive: all assays above
